Test results published in ChEMBL document CHEMBL2169837 (J Med Chem, 2012).
In brackets after ≈: the same amount, converted by molar mass. Activity calls are given as the source filed them. No cut-off for these calls is given here.

Key:
Oxytocin receptor = biological target: T1, Oxytocin receptor (Homo sapiens, UniProt P30559); assay: Displacement of [3H]-AVP from human oxytocin receptor expressed in CHO cells after 30 mins; assay type: cell-based
T1 sequence (P30559 whole entry): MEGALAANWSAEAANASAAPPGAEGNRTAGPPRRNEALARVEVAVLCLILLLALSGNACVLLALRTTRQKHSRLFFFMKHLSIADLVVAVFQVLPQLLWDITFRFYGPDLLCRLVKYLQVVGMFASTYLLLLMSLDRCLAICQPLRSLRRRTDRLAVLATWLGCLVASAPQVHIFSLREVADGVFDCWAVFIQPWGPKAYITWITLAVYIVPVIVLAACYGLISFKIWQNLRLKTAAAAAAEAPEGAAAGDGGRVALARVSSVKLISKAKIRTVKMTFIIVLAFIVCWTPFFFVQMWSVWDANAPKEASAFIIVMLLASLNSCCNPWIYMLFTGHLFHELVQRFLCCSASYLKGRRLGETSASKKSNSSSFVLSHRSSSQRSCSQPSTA

[1] = biological target: T2, Oxytocin receptor (Homo sapiens) (UniProt P30559); assay: Displacement of [3H]-AVP from human oxytocin receptor expressed in CHO cells at 10 uM after 30 mins; assay type: cell-based
T2 sequence (whole entry): T1 sequence (P30559 whole entry)
How it was run: (§1)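 Human OTR, V1aR or V1bR membranes from CHO cells, [3H]-AVP displacement with compound at a single 10 μM concentration, 30 min at 30 °C in Tris-HCl pH 7.4/MgCl2/BSA buffer.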

[2] = biological target: T3, Vasopressin V1b receptor (Homo sapiens) (UniProt P47901); assay: Displacement of [3H]-AVP from human vasopressin V1b receptor expressed in CHO cells at 10 uM after 30 mins; assay type: cell-based; how it was run: as §1
T3 sequence (whole entry): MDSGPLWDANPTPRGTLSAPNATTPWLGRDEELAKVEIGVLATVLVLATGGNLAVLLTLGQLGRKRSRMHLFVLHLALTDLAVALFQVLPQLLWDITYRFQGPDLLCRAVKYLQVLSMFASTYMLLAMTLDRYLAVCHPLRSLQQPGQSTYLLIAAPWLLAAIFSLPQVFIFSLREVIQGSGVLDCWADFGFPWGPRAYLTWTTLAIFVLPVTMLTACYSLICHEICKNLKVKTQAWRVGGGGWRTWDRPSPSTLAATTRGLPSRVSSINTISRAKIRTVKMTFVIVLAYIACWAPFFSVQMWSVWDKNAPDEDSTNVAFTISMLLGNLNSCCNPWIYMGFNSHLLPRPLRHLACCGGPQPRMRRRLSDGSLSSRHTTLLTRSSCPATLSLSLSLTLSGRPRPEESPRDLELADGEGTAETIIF

Vasopressin V1b receptor = biological target: T4, Vasopressin V1b receptor (Homo sapiens, UniProt P47901); assay: Displacement of [3H]-AVP from human vasopressin V1b receptor expressed in CHO cells after 30 mins; assay type: cell-based
T4 sequence (P47901 whole entry): T3 sequence (whole entry)

Vasopressin V1a receptor [3] = biological target: T5, Vasopressin V1a receptor (Homo sapiens, UniProt P37288); assay: Displacement of [3H]-AVP from human vasopressin V1a receptor expressed in CHO cells at 10 uM after 30 mins; assay type: cell-based; how it was run: as §1
Target sequence in this assay (P37288 whole entry, looked up): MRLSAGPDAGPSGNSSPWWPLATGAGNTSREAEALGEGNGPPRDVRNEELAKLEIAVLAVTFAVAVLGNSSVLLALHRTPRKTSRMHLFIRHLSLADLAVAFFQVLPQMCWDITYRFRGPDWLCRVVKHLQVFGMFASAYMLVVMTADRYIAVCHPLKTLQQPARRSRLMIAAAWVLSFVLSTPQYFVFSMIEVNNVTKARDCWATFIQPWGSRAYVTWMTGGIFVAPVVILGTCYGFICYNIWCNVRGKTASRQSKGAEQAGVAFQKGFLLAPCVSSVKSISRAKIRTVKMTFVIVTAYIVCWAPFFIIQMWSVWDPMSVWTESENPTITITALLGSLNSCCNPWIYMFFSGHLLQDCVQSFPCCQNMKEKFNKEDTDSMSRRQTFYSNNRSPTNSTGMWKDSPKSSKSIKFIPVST

Vasopressin V1a receptor [4] = biological target: T5, Vasopressin V1a receptor; assay: Displacement of [3H]-AVP from human vasopressin V1a receptor expressed in CHO cells after 30 mins; assay type: cell-based
Target sequence in this assay (P37288 whole entry): as the sequence (P37288 whole entry, looked up) above

Vasopressin V2 receptor [5] = biological target: T6, Vasopressin V2 receptor (Homo sapiens, UniProt P30518); assay: Antagonist activity at human vasopressin V2 receptor expressed in CHO cells assessed as inhibition of AVP-induced cAMP accumulation after 30 mins by TR-FRET based HTRF assay; assay type: functional, cell-based
T6 sequence (P30518 whole entry): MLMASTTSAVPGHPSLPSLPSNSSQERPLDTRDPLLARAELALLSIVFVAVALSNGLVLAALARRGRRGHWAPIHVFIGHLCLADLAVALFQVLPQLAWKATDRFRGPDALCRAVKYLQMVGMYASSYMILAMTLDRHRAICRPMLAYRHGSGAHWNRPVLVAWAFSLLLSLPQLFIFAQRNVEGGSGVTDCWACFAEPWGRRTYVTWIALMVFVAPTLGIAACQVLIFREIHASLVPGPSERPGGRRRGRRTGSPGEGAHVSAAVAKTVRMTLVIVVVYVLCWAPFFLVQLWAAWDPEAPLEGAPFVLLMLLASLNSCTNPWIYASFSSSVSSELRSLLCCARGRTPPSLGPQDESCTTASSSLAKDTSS
How it was run: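 CHO cells stably expressing human V2R, 5 × 10^3 per well on polyornithine, used 24 h after seeding. Incubated 30 min at 37 °C with compound (10−12 to 10−5 M) plus phosphodiesterase inhibitor RO 201724 0.1 mM. Antagonist mode run with 1 nM AVP. Cells lysed and cAMP read by HTRF (TR-FRET). Kact/Kinact from three independent experiments in triplicate, mean ± SEM.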

Vasopressin V2 receptor [6] = biological target: T6, Vasopressin V2 receptor; assay: Agonist activity at human vasopressin V2 receptor expressed in CHO cells assessed as cAMP accumulation after 30 mins by TR-FRET based HTRF assay; assay type: functional, cell-based
How it was run: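 CHO cells stably expressing human V2R, 5 × 10^3 per well on polyornithine, used 24 h after seeding. Cells lysed and cAMP read by HTRF (TR-FRET). Kact/Kinact from three independent experiments in triplicate, mean ± SEM.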

[7] = Solubility of the compound in HEPES buffer at pH 7.4 after 24 hrs; assay type: physicochemical
How it was run: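 Solubility measured in pH 7.4 HEPES buffer after 24 h incubation at 22 °C.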

Vasopressin V2 receptor [8] = biological target: T6, Vasopressin V2 receptor; assay: Displacement of [3H]-AVP from human vasopressin V2 receptor expressed in CHO cells after 30 mins; assay type: cell-based
[9] = biological target: T7, Muscarinic acetylcholine receptor M1 (Homo sapiens, UniProt P11229); assay: Binding affinity to human muscarinic M1 receptor
T7 sequence (P11229 whole entry): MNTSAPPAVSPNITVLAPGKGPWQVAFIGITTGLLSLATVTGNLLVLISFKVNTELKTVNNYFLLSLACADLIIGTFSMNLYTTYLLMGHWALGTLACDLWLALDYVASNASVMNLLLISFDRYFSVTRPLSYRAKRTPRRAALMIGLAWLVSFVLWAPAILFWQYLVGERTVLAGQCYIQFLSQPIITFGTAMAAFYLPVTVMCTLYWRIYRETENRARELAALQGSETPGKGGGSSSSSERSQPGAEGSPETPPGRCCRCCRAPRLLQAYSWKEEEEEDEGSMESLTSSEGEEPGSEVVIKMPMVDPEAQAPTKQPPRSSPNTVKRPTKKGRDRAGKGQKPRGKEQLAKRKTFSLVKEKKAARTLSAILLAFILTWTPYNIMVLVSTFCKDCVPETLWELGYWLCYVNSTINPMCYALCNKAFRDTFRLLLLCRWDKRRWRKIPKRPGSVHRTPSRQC

| SMILES | Ki (Oxytocin receptor) | inhibition [1] | inhibition [2] | Ki (Vasopressin V1b receptor) | inhibition (Vasopressin V1a receptor [3]) | Ki (Vasopressin V1a receptor [4]) | Kb (Vasopressin V2 receptor [5]) | inhibition (Vasopressin V2 receptor [5]) | Activity (Vasopressin V2 receptor [6]) | solubility at 24 h [7] | Ki (Vasopressin V2 receptor [8]) | Ki [9] |
| --- | --- | --- | --- | --- | --- | --- | --- | --- | --- | --- | --- | --- |
| CCN(CC)c1ccc2c(-c3ccc(S(=O)(=O)[O-])cc3S(=O)(=O)NCCOCCOCCOCCn3cc(CNC(=O)CCC(=O)NC4CCCN(C(=O)c5ccc(NC(=O)c6ccccc6-c6ccccc6)cc5)c5ccccc54)nn3)c3ccc(=[N+](CC)CC)cc-3oc2c1 (configuration not stated) | > 10 µM | < 50% | < 50% | > 10 µM | < 50% | > 10 µM | 0.00212 µM | Dose-dependent effect | inactive |  | 0.0141 µM |  |
| CCN(CC)c1ccc2c(-c3ccc(S(=O)(=O)NCCOCCOCCOCCn4cc(CNC(=O)CCC(=O)NC5CCCN(C(=O)c6ccc(NC(=O)c7ccccc7C)cc6)c6ccccc65)nn4)cc3S(=O)(=O)[O-])c3ccc(=[N+](CC)CC)cc-3oc2c1 (configuration not stated) | 0.495 µM |  | < 50% | > 10 µM | < 50% | > 10 µM | 0.0167 µM | Dose-dependent effect | inactive | 3.4 µM (≈ 4.4 µg/mL) | 0.0543 µM |  |
| O=C(CCC1=[N+]2C(C=C1)Cc1ccc(-c3cccs3)n1[B-]2(F)F)NCCN1CCN(CC(=O)N2c3ccccc3C(=O)Nc3cccnc32)CC1 (configuration not stated) |  |  |  |  |  |  |  |  |  |  |  | > 1 µM |

Results, then the compound that gave them:

| Ki (Oxytocin receptor) | inhibition [1] | inhibition [2] | Ki (Vasopressin V1b receptor) | inhibition (Vasopressin V1a receptor [3]) | Ki (Vasopressin V1a receptor [4]) | Kb (Vasopressin V2 receptor [5]) | inhibition (Vasopressin V2 receptor [5]) | Activity (Vasopressin V2 receptor [6]) | solubility at 24 h [7] | Ki (Vasopressin V2 receptor [8]) | Ki [9] | SMILES |
| --- | --- | --- | --- | --- | --- | --- | --- | --- | --- | --- | --- | --- |
| > 10 µM | < 50% | < 50% | > 10 µM | < 50% | > 10 µM | 0.00196 µM | Dose-dependent effect | inactive | 2.1 µM (≈ 2.85 µg/mL) | 0.004 µM |  | CCN(CC)c1ccc2c(-c3ccc(S(=O)(=O)NCCOCCOCCOCCn4cc(CNC(=O)CCC(=O)NC5CCCN(C(=O)c6ccc(NC(=O)c7ccccc7-c7ccccc7)cc6)c6ccccc65)nn4)cc3S(=O)(=O)[O-])c3ccc(=[N+](CC)CC)cc-3oc2c1 (configuration not stated) |
|  |  |  |  |  |  | 0.00066 µM | Dose-dependent effect | inactive | 3.1 µM (≈ 3.41 µg/mL) | 0.0076 µM |  | CCN(CC)c1ccc2c(-c3ccc(S(=O)(=O)NCCCCC(=O)NC4CCCN(C(=O)c5ccc(NC(=O)c6ccccc6-c6ccccc6)cc5)c5ccccc54)cc3S(=O)(=O)[O-])c3ccc(=[N+](CC)CC)cc-3oc2c1 (configuration not stated) |
| 0.307 µM |  | < 50% | > 10 µM | < 50% | > 10 µM | 0.164 µM | Dose-dependent effect | inactive |  | 0.188 µM |  | CCN(CC)c1ccc2c(-c3ccc(S(=O)(=O)[O-])cc3S(=O)(=O)NCCOCCOCCOCCn3cc(CNC(=O)CCC(=O)NC4CCCN(C(=O)c5ccc(NC(=O)c6ccccc6C)cc5)c5ccccc54)nn3)c3ccc(=[N+](CC)CC)cc-3oc2c1 (configuration not stated) |
|  |  |  |  |  |  |  |  |  |  |  | 0.0088 µM | O=C(CCC1=[N+]2C(C=C1)Cc1ccc(-c3cccs3)n1[B-]2(F)F)NCCCCCCN1CCN(CC(=O)N2c3ccccc3C(=O)Nc3cccnc32)CC1 (configuration not stated) |
